This is one part of a sample in which hits are shown more often than they occur.
A1 inh = inhibitors of the anti-apoptotic protein A1, read as caspase activation; AID 2462; caspase activation, % (no concentration beside the values); MEF A1-2A-BIM cells, Caspase-Glo 3/7 luminescence, 3 h; percent of clofoctol response, vehicle zero; 0.066% of 330,000 active;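 active = over half of replicate activation scores above 10%, or exactly half above 10 with the replicate mean above 10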
UPR CHOP act = activators of apoptotic arm of unfolded protein response (CHOP) | activation, % at 10 µM | AID 449763 | CHO-CHOP luciferase reporter, UPR activation, luminescence; percent of tunicamycin response over DMSO baseline | 0.34% of 330,000 active;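 active = at 10 µM dose, activation of 40% or more, normalized to positive control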;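 note: 100% = tunicamycin at 10 µg/mL and 0% = DMSO alone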
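Test system: CHO-CHOP cells, stable luciferase reporter of PERK-eIF2a-CHOP signalling | Quantity: 500 CHO-CHOP cells per well | Buffer or medium: F12 plus 10% serum | Compound dosing: 10 µM single point, 0.5% DMSO | Schedule: 6 h compound treatment, 37 °C | Signal: Luciferase luminescence | Control set: Tunicamycin high control, DMSO low control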
UPR XBP1 act = activators of adaptive arm of unfolded protein response (XBP1); AID 463104; 0.33% of 330,000 active; activation, % at 20 µM; CHO-XBP1 luciferase reporter, IRE1-XBP1 UPR activation, luminescence; percent of tunicamycin response, DMSO as zero;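 active = versus positive control, 20 µM dose yields 30% or more activation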;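 note: 100% = tunicamycin at 10 µg/mL and 0% = DMSO only wells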
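Material – CHO cell line with stable XBP1 luciferase reporter · Buffer or medium – F12 plus 10% FBS · Compound – single point, 20 µM final compound, 1% DMSO · Schedule – 16-18 h cell attachment at 37 °C, then 6 h compound exposure · Signal – Steady-Glo luminescence read · Benchmarks – high control tunicamycin 10 µg/mL final, low control DMSO vehicle only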
CHOP inh = blocks CHOP induction under ER stress; inhibition, % at 10 µM; 3.8% of 220,000 active; CHO-K1 CHOP-promoter luciferase, tunicamycin-induced, 15-18 h;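 active = compounds that reduced the stress-induced luciferase reporter signal by more than about 70% of percent inhibition, limit read from the data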;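 note: 0% = tunicamycin plus vehicle and 100% = wells without tunicamycin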
CHOP inh conf = confirmation of CHOP induction inhibitors | shares compounds with CHOP inh | CHO-CHOP promoter luciferase reporter, tunicamycin-induced, luminescence | inhibition, % at 10 µM | 45% of 2,100 active | AID 504437;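 active = mean of three repeat readings of reporter signal inhibition above a set limit, cut at about 70% in these data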;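 note: 0% = tunicamycin plus vehicle and 100% = wells lacking tunicamycin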
The depositor's hits bear a star; ? = inconclusive; nt = no result shown.

SMILES	A1 inh	UPR CHOP act	UPR XBP1 act	CHOP inh	CHOP inh conf
N=C1/C(=C\c2ccc(-c3ccc(C(=O)O)cc3)o2)C(=O)N=C2SC=C(c3ccccc3)N12	nt	nt	nt	100.3*	37.6
Cc1ccc(NC(=O)/C(=C\c2ccc([N+](=O)[O-])cc2)NC(=O)c2ccccc2)cc1	0.2	3.2	-0.1	98.1*	-4.1
CC(=O)Nc1ccc(C(=O)N/N=C/c2cc(Br)cc(Br)c2O)cc1	-0.3	-0.9	-2.0	104.6*	35.0
CCOc1cc(C2c3c(oc4ccccc4c3=O)C(=O)N2c2nccs2)ccc1O (stereo not given)	0.0	-1.2	2.8	104.2*	-1.3
Cc1ccc(OCC(=O)N/N=C/c2cn[nH]c2-c2ccc(Cl)c(Cl)c2)cc1	0.0	-1.4	-0.9	99.2*	72.4*
CCc1nn(CC(=O)NCCCN(CC)c2cccc(C)c2)c(=O)c2cc3occc3n12	-0.9	1.4	-2.4	103.8*	31.0
COc1ccc(OCc2cccc(C(=O)O)c2)cc1	-10.2	-11.2	-13.9	105.0*	126.0*
O=C(COC(=O)c1ccccc1Br)Nc1cccnc1Cl	-1.3	-0.2	3.3	nt	nt
Cc1ccc(Cl)cc1NC(=O)Nn1cnnc1	1.2	1.8	-5.7	nt	nt
Cc1nn(-c2ccccc2)c2sc(C(=O)NC3CC3)cc12	0.0	3.0	10.4	-1.1	nt
O=C(Cc1cccs1)Nc1cccc(-c2nnc(-c3ccco3)o2)c1	-1.4	2.5	-3.2	38.1	nt
Cc1ccc(S(=O)(=O)N2CCN(CCOc3c(Cl)cccc3Cl)CC2)cc1C	0.7	-1.4	-2.9	nt	nt
CCOC(=O)c1cc([N+](=O)[O-])c([N+](=O)[O-])cc1NC(C)=O	0.0	nt	nt	106.7*	90.9*
NC(=O)CC(NC(=O)Cc1cccc2ccccc12)c1ccc(NCc2ccc(F)cc2)c([N+](=O)[O-])c1 (stereo not given)	0.6	-3.4	-3.0	105.3*	108.2*
O=C(C1CCC(=O)N(C2CCCC2)C1)N1CCN(Cc2cccc(F)c2)CC1 (stereo not given)	-0.6	-0.1	-5.1	nt	nt
O=S1OCCN1c1ccccc1 (stereo not given)	0.7	0.3	-0.5	nt	nt
Cc1ccc(-c2csc3nc4c5ccccc5c(NCCCN(C)C)nn4c(=O)c23)cc1	0.0	1.9	12.6	101.5*	-305.2
Oc1ccc(Br)cc1/C=N/Nc1nc(N2CCCCC2)nc(N2CCOCC2)n1	0.9	2.0	-2.5	14.6	nt
COc1ccc(C(CNC(=O)c2cc(S(=O)(=O)N3CCCC3)ccc2Cl)N2CCCC2)cc1 (stereo not given)	-0.9	1.9	0.1	nt	nt
Cc1nc(NC(=O)CSc2nc3cccnc3n2Cc2ccccc2)sc1C	0.1	-0.5	8.3	103.7*	91.4*
O=C(CC(=O)c1ccccc1O)c1cccc(F)c1	-5.2	31.0	3.0	nt	55.6
CC1CCC(NC(=O)C2CCC(CNS(=O)(=O)c3ccccc3)CC2)CC1 (stereo not given)	1.1	2.3	-2.4	nt	nt
CC1(C)CC(=O)C=C(c2cccc(O)c2)C1=O	0.2	3.5	-3.0	nt	nt
S=C(Nc1ccc(Cl)c(Cl)c1)NC1CCN(Cc2ccccc2)CC1	-0.3	2.6	13.9	105.4*	37.4
Cc1ccc2nc(/C(C#N)=C/c3ccc(-c4cccc([N+](=O)[O-])c4)o3)[nH]c2c1	-0.4	nt	nt	108.0*	51.8
SMILES	A1 inh	UPR CHOP act	UPR XBP1 act	CHOP inh	CHOP inh conf
COC(=O)/C(=C1/Oc2cc(C)oc(=O)c2S1)C(F)(F)F	0.3	5.1	-4.0	110.8*	112.2*
Cc1cc2nc(-c3ccc(=O)[nH]c3)n(Cc3ccccc3)c2cc1C	-0.2	7.1	1.4	nt	nt
O=C(CNS(=O)(=O)c1ccc(F)cc1)Nc1ccc(C(F)(F)F)cc1	0.3	1.0	-3.1	63.7	nt
CC[C@H](C)[C@H](NC(=O)c1ccc(Cl)cc1)C(=O)OCC(=O)c1ccc2c(c1)NC(=O)CO2	0.7	-0.3	6.5	104.6*	30.4
O=C(OCn1ncc(Cl)c(Cl)c1=O)c1ccc(F)cc1	0.4	-10.9	-5.1	106.5*	122.9*
CCCOC(=O)c1ccc(Oc2cn[nH]c2-c2ccc(OC)cc2O)cc1	0.5	-2.7	-5.6	106.4*	115.8*
CC1(C)c2ssc(=S)c2-c2ccccc2N1C(=O)c1ccco1	?	-0.8	1.3	98.5*	12.0
CC1CCC(C(C)C)C(OC(=O)COC(=O)c2ccc(=O)[nH]c2)C1 (stereo not given)	0.1	-0.3	-1.6	63.0	nt
CCOCCCNC(=O)/C(C#N)=C/c1ccc([N+](=O)[O-])o1	0.7	-6.5	-6.8	106.6*	36.7
Cc1cc(C)cc(NC(=O)CCn2c(=O)c3cccn3c3ccccc32)c1	0.6	0.5	-0.5	nt	nt
Cc1cc(Cl)ccc1N=c1ssnc1Cl	0.7	-1.6	5.1	108.5*	15.6
Cc1ccc(S(=O)(=O)NC(C)C(c2cccs2)N2CCN(C)CC2)cc1 (stereo not given)	1.5	-1.6	0.5	31.6	nt
COc1ccc(NS(=O)(=O)c2ccc(N3CCOCC3)c(NC(=O)c3ccc(F)cc3)c2)cc1	0.4	3.9	-2.5	-20.3	nt
O=C(O)CC(Cc1ccccc1)(C(=O)O)c1ccccc1 (stereo not given)	0.5	2.1	-5.8	nt	nt
Cc1ccc(C2=NN(C(=O)CCC(=O)O)C(c3cccs3)C2)cc1 (stereo not given)	-0.4	1.1	-1.5	-24.9	nt
CCOC(=O)c1ccc(NC(=O)CSc2nnc(CCc3ccc(C)o3)n2-c2ccccc2)cc1	0.4	-0.4	-0.9	103.1*	58.0
CC(C)c1ccc(NC(=O)C2CCN(S(=O)(=O)c3ccc4c(c3)C(C)(C)C(=O)N4C)CC2)cc1	0.0	3.6	-4.9	nt	nt
CC(C)(C)c1ccc(C(O)CCCN2CCC(C(O)(c3ccccc3)c3ccccc3)CC2)cc1 (stereo not given)	1.1	32.2	11.1	22.0	134.3*
CCC1(c2ccc(F)cc2)NC(=O)N(CC(=O)Nc2ccc3c(c2)OCCO3)C1=O (stereo not given)	-0.9	0.7	0.4	nt	nt
CCOC(=O)c1ccc(NC(=O)c2n[nH]c(=O)c3ccccc23)cc1	-3.6	3.9	-0.8	13.8	nt
NS(=O)(=O)c1ccc(CCNC(=O)CNCCc2ccc(C(F)(F)F)cc2)cc1	0.8	0.9	-4.3	nt	nt
COCC(=O)OC/C(O)=C(\C#N)c1nc2ccccc2[nH]1	-0.2	0.6	-1.8	15.4	nt
O=C(O)c1cccc(COc2ccc(CO)cc2Cl)c1	-8.1	-10.6	-10.4	97.4*	120.8*
NC(=O)CC(NC(=O)Cc1cccc2ccccc12)c1ccc(NCCc2ccc(F)cc2)c([N+](=O)[O-])c1 (stereo not given)	2.6	-0.4	0.1	59.3	nt
O=C1c2ccccc2C(=O)C1c1nccc2ccccc12	1.8	-8.2	-12.0	106.4*	104.0*
Cc1cccc(N2CCN(C(=O)COc3ccc4c(C)cc(=O)oc4c3C)CC2)c1C	-0.9	-2.6	-5.8	nt	nt
Cc1c(/C(O)=C2\C(=O)C(=O)N(CCN(C)C)C2c2ccccc2)cnn1-c1ccccc1 (stereo not given)	0.6	0.1	-8.9	7.0	nt
Cc1ccc(C(=O)CC(=O)c2cc(Cl)ccc2O)cc1	-4.4	24.4	3.9	102.5*	71.6*
Cc1cccc(OCC(=O)N/N=C\C=C\c2ccc3c(c2)OCO3)c1C	0.7	-1.8	0.2	97.8*	95.0*
C[C@H]1CN([C@@H](C)CO)C(=O)c2cccc(NC(=O)Nc3ccc(C(F)(F)F)cc3)c2O[C@@H]1CN(C)C(=O)Nc1ccc(F)cc1	0.9	5.3	5.6	nt	nt

Source: PubChem BioAssay (several laboratories)
